Active and inactive are the calls of the source. No cut-off for these calls is given here. Bridge positions count the residues as written; N and C are the ends. Square brackets hold non-standard residues; d marks the D form. Peptide text beside a SMILES is read from it. Mpa = O=C(O)CCS
Legend:
[1] = species on record: Rattus norvegicus; assay: Pressor activity in rat; format: functional
Method in brief: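 Anesthetized male rats, per the U.S. Pharmacopeia. Potency is estimated by matches, with the USP posterior pituitary standard always injected before the analogue. Before each analogue dose, several standard doses are confirmed to give reproducible, unattenuated responses. Reported as USP U/mg ± SEM, five animals.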

[2] = system: Rattus norvegicus; assay: Induction of vasodepressor activity in anesthetized male rat at 0.5 mg
[3] = species on record: Oryctolagus cuniculus; assay: Induction of oxytocic activity in rabbit assessed as milk ejection; format: functional
[4] = target: T1, Oxytocin receptor (Rattus norvegicus) (UniProt P70536); assay: Activity at rat oxytocin receptor in rat uterus assessed as uterotonic activity; format: tissue-based
T1 sequence (whole entry): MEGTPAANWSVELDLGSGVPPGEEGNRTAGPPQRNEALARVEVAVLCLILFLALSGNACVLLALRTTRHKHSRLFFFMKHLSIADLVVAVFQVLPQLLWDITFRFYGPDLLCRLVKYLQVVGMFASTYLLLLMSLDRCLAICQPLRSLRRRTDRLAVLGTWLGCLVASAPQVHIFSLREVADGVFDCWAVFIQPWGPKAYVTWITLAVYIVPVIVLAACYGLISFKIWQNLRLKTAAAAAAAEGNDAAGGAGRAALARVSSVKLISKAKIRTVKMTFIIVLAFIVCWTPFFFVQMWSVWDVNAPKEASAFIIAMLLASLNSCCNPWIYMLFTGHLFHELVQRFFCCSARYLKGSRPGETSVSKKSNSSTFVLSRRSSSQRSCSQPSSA
Method in brief: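 Isolated uterine horns from virgin rats in natural estrus, Holton method as modified by Munsick, bathed in Mg²⁺-free van Dyke–Hastings solution. Specific activity is derived against the USP standard by a Schild four-point design or by matches. Expressed as USP U/mg ± SEM, with at least three animals per determination.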

[5] = system: Gallus gallus; assay: Induction of vasodepressor activity in conscious chicken; format: functional
[6] = species on record: Rattus norvegicus; assay: Antidiuretic activity in rat; format: functional, Urine
Method in brief: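 Anesthetized male rats, Jeffers et al. method as modified by Sawyer. Specific activity is obtained against the USP standard using a Schild four-point design or matches. Reported as USP U/mg ± SEM, five animals per determination.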

[7] = target: T2, Oxytocin receptor (Homo sapiens) (UniProt P30559); assay: Activity at oxytocin receptor (unknown origin) assessed as oxytocic activity
T2 sequence (whole entry): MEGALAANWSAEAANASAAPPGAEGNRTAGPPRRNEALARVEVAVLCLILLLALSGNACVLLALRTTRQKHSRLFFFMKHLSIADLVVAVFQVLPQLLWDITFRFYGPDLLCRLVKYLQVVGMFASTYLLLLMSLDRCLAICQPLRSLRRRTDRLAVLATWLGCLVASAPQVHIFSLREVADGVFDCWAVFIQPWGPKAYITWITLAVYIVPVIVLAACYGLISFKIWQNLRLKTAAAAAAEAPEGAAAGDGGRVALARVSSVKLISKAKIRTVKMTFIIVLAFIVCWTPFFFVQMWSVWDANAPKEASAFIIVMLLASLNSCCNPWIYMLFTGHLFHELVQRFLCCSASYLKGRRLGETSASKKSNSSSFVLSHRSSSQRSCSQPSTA

[8] = species on record: Rattus norvegicus; assay: Pressor activity in rat after 45 mins; format: functional, organism-based
[9] = Drug metabolism in rat uterine homogenate assessed as compound inactivation after 30 mins; format: ADME, tissue-based, Uterus; settings: read-out: Drug metabolism
[10] = Drug metabolism in rat uterine homogenate assessed as compound inactivation after 60 mins; format: ADME, tissue-based, Uterus; settings: read-out: Drug metabolism

Row | Structure (SMILES) | Activity [1] | Activity [2] | Activity [3] | Activity [4] | Activity [5] | Activity [6] | Activity [7] | Activity [8] | metabolised at 0.5 h [9] | metabolised at 1 h [10]
1 | CC[C@H](C)[C@@H]1NC(=O)[C@H](Cc2ccc(O)cc2)NC(=O)[C@@H](N)CSSC[C@@H](C(=O)NCC(=O)N[C@@H](CC(C)C)C(=O)NCC(N)=O)NC(=O)[C@H](CC(N)=O)NC(=O)[C@H](CCC(N)=O)NC1=O (H-CYIQNCGLG-NH2; disulfide 1-6) | 0.3 USP-U/mg | 25 mmHg | 224 USP-U/mg | 65 USP-U/mg | 5.3 USP-U/mg | <=0.01 USP-U/mg | 68 U/mg |  |  | 
2 | CC[C@H](C)[C@@H]1NC(=O)[C@H](Cc2ccc(O)cc2)NC(=O)[C@@H](N)CSSC[C@@H](C(=O)N2CCC[C@H]2C(=O)N[C@@H](CC(C)C)C(=O)NCC(N)=O)NC(=O)[C@H](CC(N)=O)NC(=O)[C@H](CCC(N)=O)NC1=O [OXYTOCIN] | 3.1 USP-U/mg |  | 440 USP-U/mg | 546 USP-U/mg | 507 USP-U/mg | 2.7 USP-U/mg |  | Active |  | 
3 | CC[C@H](C)[C@@H]1NC(=O)[C@H](Cc2ccc(O)cc2)NC(=O)[C@@H](N)CSSC[C@@H](C(=O)N[C@@H](C)C(=O)N[C@@H](CC(C)C)C(=O)NCC(N)=O)NC(=O)[C@H](CC(N)=O)NC(=O)[C@H](CCC(N)=O)NC1=O (H-CYIQNCALG-NH2; disulfide 1-6) | 0.4 USP-U/mg |  |  | 22 USP-U/mg | 4.8 USP-U/mg | 0.08 USP-U/mg |  |  |  | 
4 | CC[C@H](C)[C@@H]1NC(=O)[C@H](Cc2ccc(O)cc2)NC(=O)CCSSC[C@@H](C(=O)NCC(=O)N[C@@H](CC(C)C)C(=O)NCC(N)=O)NC(=O)[C@H](CC(N)=O)NC(=O)[C@H](CCC(N)=O)NC1=O ([Mpa]YIQNCGLG-NH2; disulfide 1-6) | 0.5 USP-U/mg |  |  | 355 USP-U/mg | 17 USP-U/mg | 0.062 USP-U/mg |  |  | 3% | 30%
5 | CC[C@H](C)[C@@H]1NC(=O)[C@H](Cc2ccc(O)cc2)NC(=O)CCSSC[C@@H](C(=O)N[C@@H](C)C(=O)N[C@@H](CC(C)C)C(=O)NCC(N)=O)NC(=O)[C@H](CC(N)=O)NC(=O)[C@H](CCC(N)=O)NC1=O ([Mpa]YIQNCALG-NH2; disulfide 1-6) | 0.5 USP-U/mg |  |  | 123 USP-U/mg | 9.8 USP-U/mg | 0.17 USP-U/mg |  |  |  | 
6 | CC[C@H](C)[C@@H]1NC(=O)[C@H](Cc2ccc(O)cc2)NC(=O)CCSSC[C@@H](C(=O)N2CCC[C@H]2C(=O)N[C@@H](CC(C)C)C(=O)NCC(N)=O)NC(=O)[C@H](CC(N)=O)NC(=O)[C@H](CCC(N)=O)NC1=O | 1.44 USP-U/mg |  | 541 USP-U/mg | 803 USP-U/mg | 975 USP-U/mg | 19 USP-U/mg |  |  |  | 

Source: ChEMBL document CHEMBL3272081, “Oxytocin analogues with combined high smooth muscle and negligible antidiuretic activities. Investigation of position 7 in neurohypophyseal hormones” (J Med Chem, 1976)
